In ChEMBL document CHEMBL4219100, “Discovery of selective EGFR modulator to inhibit L858R/T790M double mutants bearing a N-9-Diphenyl-9H-purin-2-amine scaffold” (Bioorg Med Chem, 2018):

How the values were obtained:
[1] = target: Epidermal growth factor receptor (Homo sapiens, UniProt P00533, L858R/T790M); experiment: Inhibition of recombinant human GST-tagged EGFR L858R/T790M double mutant cytoplasmic domain (668 to 1210 residues) expressed in baculovirus expression system using FAM-labelled peptide as substrate pretreated for 10 mins followed by substrate addition measured after 1 hr by mobility shift assay
Sequence of Epidermal growth factor receptor (Homo sapiens, UniProt P00533, L858R/T790M) (P00533 25-1210 T790M/L858R limits assumed): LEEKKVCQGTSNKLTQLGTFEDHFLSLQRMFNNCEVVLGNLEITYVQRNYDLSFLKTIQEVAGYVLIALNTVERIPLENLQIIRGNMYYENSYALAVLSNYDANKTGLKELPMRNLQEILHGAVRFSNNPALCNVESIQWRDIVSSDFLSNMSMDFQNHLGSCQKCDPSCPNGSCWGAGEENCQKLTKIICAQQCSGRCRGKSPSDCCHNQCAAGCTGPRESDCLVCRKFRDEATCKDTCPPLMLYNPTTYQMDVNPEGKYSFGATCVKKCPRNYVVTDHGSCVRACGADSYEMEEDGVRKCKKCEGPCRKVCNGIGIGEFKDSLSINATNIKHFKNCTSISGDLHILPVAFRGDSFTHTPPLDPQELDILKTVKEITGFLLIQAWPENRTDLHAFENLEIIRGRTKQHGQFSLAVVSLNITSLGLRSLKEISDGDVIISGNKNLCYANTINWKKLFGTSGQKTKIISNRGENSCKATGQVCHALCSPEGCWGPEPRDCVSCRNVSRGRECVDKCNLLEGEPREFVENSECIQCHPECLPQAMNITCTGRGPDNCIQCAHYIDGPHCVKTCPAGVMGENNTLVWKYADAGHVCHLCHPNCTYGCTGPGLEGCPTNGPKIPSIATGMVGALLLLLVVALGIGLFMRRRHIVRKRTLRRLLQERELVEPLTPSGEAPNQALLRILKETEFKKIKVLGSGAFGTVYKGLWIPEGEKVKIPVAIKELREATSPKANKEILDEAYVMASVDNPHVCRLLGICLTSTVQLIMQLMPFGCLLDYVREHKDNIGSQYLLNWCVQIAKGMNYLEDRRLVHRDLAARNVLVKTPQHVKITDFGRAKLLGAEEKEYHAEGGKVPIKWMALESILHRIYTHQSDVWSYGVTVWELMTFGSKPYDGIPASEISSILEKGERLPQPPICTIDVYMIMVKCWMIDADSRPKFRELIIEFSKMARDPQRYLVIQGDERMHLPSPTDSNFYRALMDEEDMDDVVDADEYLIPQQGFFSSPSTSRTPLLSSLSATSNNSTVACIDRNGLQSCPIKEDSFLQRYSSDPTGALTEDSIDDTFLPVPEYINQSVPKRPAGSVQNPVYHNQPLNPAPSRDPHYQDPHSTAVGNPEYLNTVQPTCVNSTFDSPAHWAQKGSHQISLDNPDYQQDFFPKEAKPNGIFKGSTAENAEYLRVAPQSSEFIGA

HT-29 = experiment: Cytotoxicity against human HT-29 cells after 72 hrs by MTT assay; type: cell-based; details: HT-29, 72 h
Summary of the method: (§1)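 Cells grown in MEM with 10% FBS; about 4×10^3 cells per well seeded and held 24 h at 37°C in 5% CO₂. Compounds then added and culture continued 72 h. MTT added ([…]) for 4 h at 37°C. Formazan dissolved in DMSO and absorbance read at 492 nm against 630 nm reference. Each compound tested three times per line; IC50 is the mean of at least three determinations.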

[2] = target: Epidermal growth factor receptor (Homo sapiens, UniProt P00533, T790M); experiment: Inhibition of recombinant human GST-tagged EGFR T790M mutant cytoplasmic domain (668 to 1210 residues) expressed in baculovirus expression system using FAM-labelled peptide as substrate pretreated for 10 mins followed by substrate addition measured after 1 hr by mobility shift assay
[3] = target: Epidermal growth factor receptor (Homo sapiens, UniProt P00533); experiment: Inhibition of recombinant human GST-tagged EGFR cytoplasmic domain (668 to 1210 residues) expressed in baculovirus expression system using FAM-labelled peptide as substrate pretreated for 10 mins followed by substrate addition measured after 1 hr by mobility shift assay
Sequence of Epidermal growth factor receptor (Homo sapiens, UniProt P00533) (P00533 whole entry, the tested form may be a part): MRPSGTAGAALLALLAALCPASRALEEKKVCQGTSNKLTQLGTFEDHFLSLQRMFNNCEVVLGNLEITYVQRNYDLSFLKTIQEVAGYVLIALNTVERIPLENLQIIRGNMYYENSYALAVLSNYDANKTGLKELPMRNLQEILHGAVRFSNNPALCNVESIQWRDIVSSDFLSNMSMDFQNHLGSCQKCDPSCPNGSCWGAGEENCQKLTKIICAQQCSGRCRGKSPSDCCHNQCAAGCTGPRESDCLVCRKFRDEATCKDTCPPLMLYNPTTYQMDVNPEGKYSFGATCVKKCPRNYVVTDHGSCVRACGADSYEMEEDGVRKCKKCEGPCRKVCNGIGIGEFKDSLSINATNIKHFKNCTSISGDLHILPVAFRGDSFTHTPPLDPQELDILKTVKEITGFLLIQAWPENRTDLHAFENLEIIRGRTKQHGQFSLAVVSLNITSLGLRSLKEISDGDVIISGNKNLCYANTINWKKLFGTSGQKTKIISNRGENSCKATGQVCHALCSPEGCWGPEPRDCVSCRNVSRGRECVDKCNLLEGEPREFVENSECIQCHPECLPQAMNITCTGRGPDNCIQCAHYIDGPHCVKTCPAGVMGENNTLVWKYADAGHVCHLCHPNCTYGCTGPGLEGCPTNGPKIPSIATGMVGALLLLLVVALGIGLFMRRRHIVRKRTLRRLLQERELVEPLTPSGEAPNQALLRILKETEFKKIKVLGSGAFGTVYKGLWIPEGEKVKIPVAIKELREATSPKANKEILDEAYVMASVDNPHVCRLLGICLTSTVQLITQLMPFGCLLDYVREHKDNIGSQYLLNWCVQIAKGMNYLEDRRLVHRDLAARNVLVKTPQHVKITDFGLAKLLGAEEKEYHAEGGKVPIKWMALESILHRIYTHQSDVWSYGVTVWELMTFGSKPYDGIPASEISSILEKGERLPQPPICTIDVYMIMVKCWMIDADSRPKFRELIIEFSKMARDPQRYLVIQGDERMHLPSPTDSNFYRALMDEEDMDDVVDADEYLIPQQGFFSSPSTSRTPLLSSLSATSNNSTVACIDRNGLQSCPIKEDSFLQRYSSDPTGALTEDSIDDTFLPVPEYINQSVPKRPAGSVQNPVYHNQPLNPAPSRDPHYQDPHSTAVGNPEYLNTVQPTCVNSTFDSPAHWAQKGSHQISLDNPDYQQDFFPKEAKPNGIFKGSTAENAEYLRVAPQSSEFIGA

A549 = experiment: Cytotoxicity against human A549 cells expressing wild-type EGFR/K-ras mutant after 72 hrs by MTT assay; type: cell-based; details: A549, 72 h; summary of the method: as §1
Homo sapiens [4] = species on record: Homo sapiens; experiment: Selectivity ratio of IC50 for recombinant human GST-tagged EGFR cytoplasmic domain (668 to 1210 residues) expressed in baculovirus expression system to IC50 for recombinant human GST-tagged EGFR L858R/T790M double mutant cytoplasmic domain (668 to 1210 residues) expressed in baculovirus expression system
Summary of the method: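 Caliper mobility-shift kinase assay in 50 mM HEPES pH 7.5, 0.0015% Brij35, 2 mM DTT. Five-point DMSO dilution series, in duplicate. Enzyme (EGFR form as appropriate) was preincubated with compound for 10 min at room temperature. FAM-labeled peptide plus ATP was added, then 1 h at 28°C. Stopped with EDTA buffer. Percent inhibition came from substrate conversion; ratio taken as WT IC50 over L858R/T790M IC50.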

NCI-H1975 = experiment: Cytotoxicity against human NCI-H1975 cells expressing EGFR L858R/T790M double mutant after 72 hrs by MTT assay; type: functional, cell-based; details: NCI-H1975, 72 h; summary of the method: as §1
Homo sapiens [5] = species on record: Homo sapiens; experiment: Selectivity ratio of IC50 for human A549 cells expressing wild-type EGFR/K-Ras mutant to IC50 for human NCI-H1975 cells expressing EGFR L858R/T790M double mutant

| SMILES | IC50 ([1]; read-out: IC50) [µM] | IC50 (HT-29) [µM] | IC50 [2] [µM] | IC50 [3] [µM] | IC50 (A549) [µM] | Ratio IC50 (Homo sapiens [4]) | IC50 (NCI-H1975) [µM] | Ratio IC50 (Homo sapiens [5]) | IC50 ([1]; read-out: pIC50 (converted)) [µM] |
| --- | --- | --- | --- | --- | --- | --- | --- | --- | --- |
| C=CC(=O)Nc1cc(Nc2ncc3ncn(-c4ccc(Cl)cc4)c3n2)c(OC)cc1N(C)CCN(C)C | 0.0039 | 7.69 | 0.0064 | 0.0156 | 1.86 | 7 | 0.085 | 30 |  |
| C=CC(=O)Nc1cc(Nc2ncc3ncn(-c4ccccc4F)c3n2)c(OC)cc1N(C)CCN(C)C |  | 9.75 |  |  | 5.82 |  | 6.72 | < 1 |  |
| C=CC(=O)Nc1cc(Nc2ncc3ncn(-c4ccc(C(C)C)cc4)c3n2)c(OC)cc1N(C)CCN(C)C | 0.0042 | 15.3 |  | 0.025 | 14.5 | 6 | 0.074 | 196 |  |
| C=CC(=O)Nc1cc(Nc2ncc3ncn(-c4ccc(OC)cc4)c3n2)c(OC)cc1N(C)CCN(C)C |  | 1.74 |  |  | 3.33 |  | 0.16 | 42 |  |
| C=CC(=O)Nc1cc(Nc2ncc3nc(Nc4ccccc4)n(C)c3n2)c(OC)cc1N(C)CCN(C)C | 0.0027 | 8.7 | 0.0035 | 0.0224 | 6.08 | 8.3 | 0.038 | 160 | 0.00269 |
| C=CC(=O)Nc1cc(Nc2ncc3[nH]c(=O)n(-c4ccc(I)cc4)c3n2)c(OC)cc1N1CCOCC1 |  | 19.6 |  |  | 18.5 |  | 4.31 | 4 |  |
| C=CC(=O)Nc1cc(Nc2ncc3ncn(-c4ccccc4Br)c3n2)c(OC)cc1N(C)CCN(C)C |  | 16.2 |  |  | 2.09 |  | 1.8 | 1 |  |
| C=CC(=O)Nc1cc(Nc2ncc3ncn(-c4ccc(C(C)C)cc4)c3n2)c(OC)cc1N1CCN(C)CC1 |  | 7.69 |  |  | 9.25 |  | 1.93 | 5 |  |
| C=CC(=O)Nc1cc(Nc2nccc(-c3cn(C)c4ccccc34)n2)c(OC)cc1N(C)CCN(C)C [OSIMERTINIB] |  | 0.65 |  |  | 0.87 |  | […] |  |  |
| C=CC(=O)Nc1cc(Nc2ncc3ncn(-c4ccc(F)c(Cl)c4)c3n2)c(OC)cc1N(C)CCN(C)C |  | 1.61 |  |  | 5.19 |  | 0.1 | 35 |  |
| C=CC(=O)Nc1cc(Nc2ncc3ncn(-c4ccc(I)cc4)c3n2)c(OC)cc1N1CCOCC1 |  | 35.1 |  |  | 1.52 |  | 29.8 | < 1 |  |
| C=CC(=O)Nc1cc(Nc2ncc3ncn(-c4ccc(C)cc4)c3n2)c(OC)cc1N(C)CCN(C)C |  | 9.23 |  |  | 0.36 |  | 0.14 | 3 |  |
| C=CC(=O)Nc1cc(Nc2ncc3ncn(-c4ccc(I)cc4)c3n2)c(OC)cc1N1CCN(C)CC1 |  | 20.7 |  |  | 6.31 |  | 7.32 | < 1 |  |
| C=CC(=O)Nc1cc(Nc2ncc3ncn(-c4ccc(F)c(Br)c4)c3n2)c(OC)cc1N(C)CCN(C)C | 0.0023 | 3.64 |  | 0.01 | 3.02 | 4.3 | 0.035 | 86 |  |
| C=CC(=O)Nc1cc(Nc2ncc3ncn(-c4ccc(I)cc4)c3n2)c(OC)cc1N(C)CCN(C)C | 0.0035 | 9.52 | 0.0047 | 0.017 | 8.71 | 4.9 | 0.076 | 115 |  |
| C=CC(=O)Nc1cc(Nc2ncc3ncn(C4CCCC4)c3n2)c(OC)cc1N(C)CCN(C)C |  | 20.9 |  |  | 2.9 |  | 0.33 | 9 |  |
| C=CC(=O)Nc1cc(Nc2ncc3[nH]c(=O)n(-c4ccc(I)cc4)c3n2)c(OC)cc1N(C)CCN(C)C |  | 4.82 |  |  | 1.23 |  | 0.83 | 15 |  |
| C=CC(=O)Nc1cc(Nc2ncc3nc(Nc4ccccc4)n(C(C)C)c3n2)c(OC)cc1N(C)CCN(C)C | 0.0051 | 4.72 |  | 0.041 | 1.42 | 8 | 0.046 | 31 |  |
| C=CC(=O)Nc1cc(Nc2ncc3ncn(-c4ccc(C(C)C)cc4)c3n2)c(OC)cc1N1CCOCC1 |  | 23 |  |  | 4.23 |  | 5.1 | < 1 |  |
| C=CC(=O)Nc1cc(Nc2ncc3nc(Nc4ccccc4)n(C4CCCC4)c3n2)c(OC)cc1N(C)CCN(C)C |  | 11.4 |  |  | 0.78 |  | 0.23 | 3 |  |
| C=CC(=O)Nc1cc(Nc2ncc3ncn(-c4ccc(F)cc4)c3n2)c(OC)cc1N(C)CCN(C)C | 0.0032 | 12 | 0.0058 | 0.0182 | 0.42 | 5.6 | 0.061 | 7 |  |
| C=CC(=O)Nc1cc(Nc2ncc3ncn(-c4ccccc4Cl)c3n2)c(OC)cc1N(C)CCN(C)C |  | 11.3 |  |  | 12.6 |  | 1.71 | 7 |  |
| C=CC(=O)Nc1cc(Nc2ncc3[nH]c(=O)n(-c4ccc(I)cc4)c3n2)c(OC)cc1N1CCN(C)CC1 |  | 39.3 |  |  | 0.49 |  | 10.4 | < 1 |  |
| C=CC(=O)Nc1cc(Nc2ncc3ncn(-c4ccc(CC)cc4)c3n2)c(OC)cc1N(C)CCN(C)C |  | 8.18 |  |  | 1.97 |  | 0.13 | 16 |  |
| C=CC(=O)Nc1cc(Nc2ncc3[nH]c(=O)n(-c4ccc(C(C)C)cc4)c3n2)c(OC)cc1N1CCOCC1 |  | 1.54 |  |  | 1.17 |  | 4.04 | < 1 |  |
| C=CC(=O)Nc1cc(Nc2ncc3ncn(-c4ccccc4)c3n2)c(OC)cc1N(C)CCN(C)C |  | 8.08 |  |  | 0.58 |  | 0.11 | 58 |  |
| C=CC(=O)Nc1cc(Nc2ncc3ncn(-c4ccc(Cl)cc4Cl)c3n2)c(OC)cc1N(C)CCN(C)C |  | 20.6 |  |  | 11.2 |  | 1.61 | 7 |  |
| C=CC(=O)Nc1cc(Nc2ncc3[nH]c(=O)n(-c4ccc(C(C)C)cc4)c3n2)c(OC)cc1N1CCN(C)CC1 |  | 14.3 |  |  | 2.05 |  | 2.14 | 1 |  |
| C=CC(=O)Nc1cc(Nc2ncc3ncn(-c4ccc(Br)cc4)c3n2)c(OC)cc1N(C)CCN(C)C |  | 1.46 |  |  | 1.15 |  | 0.14 | 8 |  |
